From PubChem BioAssay AID1136 (Sanford-Burnham Center for Chemical Genomics, 2008)
Fewer than 10 of roughly 200,000 compounds were called active.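 How the source made its calls: active means activation factor at least 2 at 20 µM; inactive means the rest.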 The list is a sample of the results.

The compounds below were run against Alkaline phosphatase, tissue-nonspecific isozyme (Homo sapiens) (UniProt P05186) (assay: TNAP activators at high phosphate acceptor level, primary screen, biochemical, luminescence, uHTS (AID 1136)). Details: purified TNAP, CDP-star luminescence, 1 M DEA, 30 min; at 20 µM; hits give high values; 0 = EDTA background, 1 = DMSO-only activity.
Alkaline phosphatase, tissue-nonspecific isozyme (Homo sapiens), sequence (P05186 whole entry, looked up): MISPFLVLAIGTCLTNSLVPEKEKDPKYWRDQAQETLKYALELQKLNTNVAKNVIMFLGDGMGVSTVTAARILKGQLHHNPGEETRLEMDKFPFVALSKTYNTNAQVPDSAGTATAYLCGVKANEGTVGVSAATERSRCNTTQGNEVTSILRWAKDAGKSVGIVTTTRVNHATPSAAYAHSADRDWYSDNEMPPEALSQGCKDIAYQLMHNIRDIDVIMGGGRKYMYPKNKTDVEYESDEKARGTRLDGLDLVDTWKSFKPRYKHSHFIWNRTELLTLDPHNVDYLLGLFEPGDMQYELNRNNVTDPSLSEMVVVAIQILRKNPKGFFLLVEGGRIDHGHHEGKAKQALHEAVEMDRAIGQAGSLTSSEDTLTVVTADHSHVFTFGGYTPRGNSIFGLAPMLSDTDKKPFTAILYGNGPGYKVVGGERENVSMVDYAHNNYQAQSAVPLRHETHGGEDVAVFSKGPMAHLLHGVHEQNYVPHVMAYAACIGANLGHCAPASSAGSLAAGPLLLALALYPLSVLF
Procedure, shortened: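 Test system – human TNAP · Doses – 20 µM single point · Incubation – 30 min, room temperature · Signal – luminescent substrate turnover signal · Read-out basis – activation factor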

Activation factor, inactive:
COCC(C)NC(=O)COc1nncc2ccccc12 (configuration not stated) 1.1
O=C(CS(=O)(=O)c1ccccc1)Nc1ccc(S(=O)(=O)Nc2ccccn2)cc1 1
CC(Sc1nncn1C)C(=O)Nc1cc(C(F)(F)F)ccc1N1CCOCC1 (configuration not stated) 1
CCOC(=O)C(NC(C)=O)C(=O)Nc1ccc(OC)cc1 (configuration not stated) 1.1
O=c1cc(CO)oc(C(Nc2cccc([N+](=O)[O-])c2)c2ccccn2)c1O (configuration not stated) 1
CCOC(=O)c1sc(=NC(=O)/C=C/c2cccs2)n(C)c1C 1
C/C(=N/OC(=O)c1cccc(C(F)(F)F)c1)c1cnccn1 1
COC(=O)CC1=NN(c2ccccc2)C(=O)C1 1
CCN(CC)c1ccc2c(Nc3ccccc3)c(C=O)c(=O)oc2c1 1
CCCNS(=O)(=O)c1ccc(CCC(=O)N2CCCC2)cc1 1.1
CCN(CC)CCNC(=O)c1ccc(NS(=O)(=O)c2ccc3c(c2)OCCO3)cc1 1
Cc1nc2c(C(=O)NCc3cccs3)cnn2c(C)c1Cc1ccc(F)cc1 1
CCC1S/C(=N/N=C/c2ccco2)NC1=O (configuration not stated) 1
Cc1cc(C)n(-c2ccc(C(=O)O)cc2[N+](=O)[O-])n1 1
COc1cccc(CC2(CO)CCN(Cc3cnc(-c4cccc(C)c4)nc3)CC2)c1 1.1
CCOC(=O)COc1cc(O)c2c(=O)cc(-c3ccccc3)oc2c1 1
Cc1ccc(CN2CCN(/N=C/c3cccnc3)CC2)c(C)c1 1
O=C(Nc1ccc(C(=O)O)cc1)/C(=C/c1ccc([N+](=O)[O-])cc1)NC(=O)c1ccccc1 1
C=CCN1C(=O)C(Cc2ccc(OCC)cc2)SC1=Nc1ccc(C(=O)O)cc1 (configuration not stated) 1
COc1ccc(Sc2nc(-c3ccccc3)ncc2OC)cc1 1
Cc1ccc(CN(Cc2cccnc2)C(=S)Nc2cc(Cl)ccc2C)cc1 1.1
Cc1cccc(NC(=O)CN2C(=O)c3ccccc3C2=O)c1C 1
Cc1ccc(NC(=S)N(CCN2CCCCC2)Cc2ccco2)cc1C 1
CCNC(=O)CC1C(=O)N(c2ccc(OC)cc2)C(=S)N1CCc1ccncc1 (configuration not stated) 1
COc1ccc(CNc2c(CO)cnc3c2cnn3C)cc1 1
C/C=C(\C)C(=O)NCCN1C2=NC[C@H](Cc3ccc(O)cc3)N2C[C@@H]1Cc1ccc(OC)cc1 1.1
COc1ccc(/C(C)=N/NC(=O)CCC(=O)Nc2ccc(Cl)cc2Cl)c(OC)c1 0.9
